Test results taken from ChEMBL document CHEMBL4376859, “Prodrugs for nitroreductase-based cancer therapy-3: Antitumor activity of the novel dinitroaniline prodrugs/Ssap-NtrB enzyme suicide gene system: Synthesis, in vitro and in silico evaluation in prostate cancer” (Eur J Med Chem, 2020).
pIC50: −log10 of the molar value. Calls of active or inactive are those of the source. No cut-off for these calls is given here.

Legend:
Putative nitroreductase [1] = molecular target: T1, Putative nitroreductase (Staphylococcus saprophyticus subsp. saprophyticus (strain ATCC 15305 / DSM20229 / NCIMB 8711 / NCTC 7292 / S-41), UniProt Q4A0P1); test: Substrate activity at Staphylococcus saprophyticus nitroreductase expressed in Escherichia coli BL21 (DE3) assessed as retention time by HPLC analysis; type: ADME
T1 sequence (Q4A0P1 whole entry): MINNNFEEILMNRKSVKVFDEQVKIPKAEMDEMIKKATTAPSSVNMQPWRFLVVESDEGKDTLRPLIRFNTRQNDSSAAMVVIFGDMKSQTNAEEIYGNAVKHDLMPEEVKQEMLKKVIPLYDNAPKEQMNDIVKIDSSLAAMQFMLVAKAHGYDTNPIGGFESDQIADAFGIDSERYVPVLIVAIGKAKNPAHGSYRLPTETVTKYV

PC-3 [2] = test: Cytotoxicity against human PC3 cells […] Staphylococcus saprophyticus nitroreductase NtrB assessed as cell viability at 150 uM in presence of NADH as cofactor after 48 hrs by SRB assay relative to control; type: functional; details: PC-3, 48 h, read-out: Activity
Outline: (§1)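 Compounds were reduced outside the cells by purified His-tag (Ni column) Ssap-NtrB. The reaction mix held 600 µM NADH and compound (150, 39, 9 µM, or 180, 18, 1.8 nM) and was applied to PC-3 cells. Controls were compound alone in 25 mM Tris/HCl pH 7.5, and enzyme alone at 31 µg/mL. After 48 h, SRB absorbance was read at 492 nm and converted to % viability.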

PC-3 [3] = test: Cytotoxicity against human PC3 cells […] Staphylococcus saprophyticus nitroreductase NtrB assessed as reduction in cell viability in presence of NADH as cofactor after 48 hrs by SRB assay; type: functional, cell-based; details: PC-3, 48 h; outline: as §1
Hep 3B2 [4] = test: Cytotoxicity against human Hep3B cells assessed as cell viability at 9 to 150 uM after 24 hrs by MTT assay relative to control; type: functional
Outline: (§2)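 Hep3B hepatoma, PC-3 prostate cancer and HUVEC (healthy control) cells were exposed to nitro compounds at 150, 75, 38, 19 and 9 µM for 24 h and 48 h. Viability was read by MTT assay, and IC50 values were derived from the growth inhibition curves.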

Hep 3B2 [5] = test: Cytotoxicity against human Hep3B cells assessed as cell viability at 9 to 150 uM after 48 hrs by MTT assay relative to control; type: functional; outline: as §2
[6] = Cytotoxicity against human HUVEC cells assessed as cell viability at 9 to 150 uM after 24 hrs by MTT assay relative to control; type: cell-based; details: read-out: Activity; outline: as §2
[7] = Cytotoxicity against human HUVEC cells assessed as cell viability at 9 to 150 uM after 48 hrs by MTT assay relative to control; type: cell-based; details: read-out: Activity; outline: as §2
PC-3 [8] = test: Cytotoxicity against human PC3 cells assessed as reduction in cell viability after 48 hrs by SRB assay; type: functional, cell-based; outline: as §1
Putative nitroreductase [9] = molecular target: T1, Putative nitroreductase; test: Substrate activity at Staphylococcus saprophyticus nitroreductase NtrB assessed as Kcat/Km using NADH as cofactor in Tris-Cl buffer at pH 7.5 by HPLC analysis relative to CB1954/NfsB; type: ADME
Putative nitroreductase [10] = molecular target: T1, Putative nitroreductase; test: Substrate activity at Staphylococcus saprophyticus nitroreductase NtrB assessed as enzyme specific activity using NADH as cofactor in Tris-Cl buffer at pH 7.5 by HPLC analysis; type: ADME
Hep 3B2 [11] = test: Cytotoxicity against human Hep3B cells assessed as cell viability after 48 hrs by MTT assay; type: functional, cell-based; outline: as §2
PC-3 [12] = test: Cytotoxicity against human PC3 cells assessed as cell viability at 9 to 150 uM after 24 hrs by MTT assay relative to control; type: functional; outline: as §2
PC-3 [13] = test: Cytotoxicity against human PC3 cells assessed as cell viability at 9 to 150 uM after 48 hrs by MTT assay relative to control; type: functional; outline: as §2
Hep 3B2 [14] = test: Cytotoxicity against human Hep3B cells assessed as cell viability after 24 hrs by MTT assay; type: functional, cell-based; outline: as §2

Row | SMILES | Retention_time (Putative nitroreductase [1]) [min] | viability at 150 µM (PC-3 [2]) [%] | pIC50 (PC-3 [3]) | Activity (Hep 3B2 [4]) | Activity (Hep 3B2 [5]) | viability at 24 h, up to 150 µM [6] [%] | viability at 48 h, up to 150 µM [7] [%] | Activity (PC-3 [8]) | fold change (FC) (Putative nitroreductase [9]) | Activity (Putative nitroreductase [10]) [U/mg] | pIC50 (Hep 3B2 [11]) | Activity (PC-3 [12]) [%] | Activity (PC-3 [13]) [%] | pIC50 (Hep 3B2 [14])
1 | O=[N+]([O-])c1ccc(N2CCCC(O)C2)c([N+](=O)[O-])c1 (configuration not stated) | 14.9 | 50 | 3.82 | >80% | >80% | > 80 | > 80 | inactive |  |  |  |  |  | 
2 | CCC(=O)Oc1cc(N2CCOCC2)c([N+](=O)[O-])cc1[N+](=O)[O-] |  |  |  | >80% | >80% | 51 to 80 | 51 to 80 |  |  |  |  |  |  | 
3 | CC(C)CC(=O)Oc1cc(N2CCOCC2)c([N+](=O)[O-])cc1[N+](=O)[O-] | 24.6 |  |  | >80% | >80% | 51 to 80 | 51 to 80 |  |  |  |  |  |  | 
4 | O=[N+]([O-])c1ccc(N2CCC[C@H]2CO)c([N+](=O)[O-])c1 | 15.1 | 50 | < 3.82 | >80% | >80% | > 80 | > 80 | inactive |  |  |  |  |  | 
5 | O=C(CC(F)(F)F)Nc1cc(N2CCOCC2)c([N+](=O)[O-])cc1[N+](=O)[O-] | 21.8 |  |  | 51 - 80% | 51 - 80% | > 80 | 51 to 80 |  | 4.73 | 0.99 |  |  |  | 
6 | O=[N+]([O-])c1cc([N+](=O)[O-])c(Nc2ccc(S(=O)(=O)O)cc2)cc1Nc1ccc(S(=O)(=O)O)cc1 | 4.4 |  |  | 51 - 80% |  | > 80 | > 80 |  | 2.37 | 2.12 | 4.14 | >80 | >80 | 
7 | CC(C)CC(=O)Nc1cc(N2CCOCC2)c([N+](=O)[O-])cc1[N+](=O)[O-] | 24.16 |  |  |  | 51 - 80% | 51 to 80 | 51 to 80 |  |  |  |  |  |  | 3.82
8 | CCC(=O)Nc1cc(N2CCOCC2)c([N+](=O)[O-])cc1[N+](=O)[O-] | 20.95 |  |  |  | 51 - 80% | 51 to 80 | 51 to 80 |  | 4.73 |  |  |  |  | 4.04
9 | CN(C)C(=O)Oc1cc(N2CCOCC2)c([N+](=O)[O-])cc1[N+](=O)[O-] | 19.28 |  |  | >80% | >80% | 51 to 80 | 51 to 80 |  |  |  |  |  |  | 
